From PubChem
In the library only some 2.3% were active in any assay of this set; here they are far more common.
TRPC6 inh: inhibitors of mouse TRPC6 channel | Q61143 | HEK293-TRPC6, membrane potential dye, ACh-evoked depolarization; hits give low values | B-score at 10 µM | 310,000 tested, 1.1% active;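 active = B-score under library mean minus 3 SD, initial fluorescence not abnormally high, positive integrated signal ratio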;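 also: B-score derived from integrated fluorescence ratio over the kinetic read; more negative B-score means stronger inhibition of depolarization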
TRPC4 block: TRPC4 (mouse) channel inhibition | 300,000 tested, 0.39% active | AID 2247 | B-score at 10 µM | HEK293 TRPC4beta/mu-opioid, DAMGO-evoked Fluo4 calcium flux; hits give low values;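 active = B-score over 3 SD under the library average, no early fluorescence shift, positive overall ratio signal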
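Assay system – HEK293 line stably carrying TRPC4beta and mu-opioid receptor · Doses – single dose · Detection – Fluo4 calcium-dye fluorescence, kinetic read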
TRPC4 potent: TRPC4 (mouse) allosteric potentiation; B-score at 10 µM; 310,000 tested, 0.42% active; HEK293 TRPC4beta/mu-opioid, DAMGO EC20, Fluo-4 Ca2+ flux; hits give high values;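 active = B-score of calcium response area above 5 SD of library B-scores, with initial fluorescence ratio within 5 SD of library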;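 also: B-score of integrated fluorescence ratio over time as area under calcium response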
TRPC6 activator: activators of mouse TRPC6 channel; Q61143; HEK293-TRPC6 membrane potential dye fluorescence; hits give high values; B-score at 10 µM; 310,000 tested, 0.13% active;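 active = B-score of the integrated fluorescence ratio above library mean plus 3 SD, and starting fluorescence ratio within library mean plus 5 SD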;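 also: higher score means more depolarization so channel activation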
TRPC4 agonist: activators of mouse TRPC4 channel; Q9QUQ5; HEK293 TRPC4beta/mu-opioid, Fluo4 calcium fluorescence; hits give high values; B-score at 10 µM; 310,000 tested, 0.49% active; AID 2237;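 active = B-score above 5 SD of library B-scores, and initial fluorescence ratio not above library mean plus 5 SD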;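 also: positive B-score marks a calcium rise read as TRPC4 activation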
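Incubation: 45 min room-temperature Fluo4 loading, 110 s read / System: HEK293 cells stably co-expressing mouse TRPC4beta and mu-opioid receptor / Signal: Fluo4 fluorescence, kinetic / Control set: buffer (low) and maximal DAMGO (high) / Measure: integrated baseline-normalised fluorescence ratio, converted to per-well B score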
The depositor's hits bear a star; i = inactive.

SMILES | TRPC6 inh | TRPC4 block | TRPC4 potent | TRPC6 activator | TRPC4 agonist
COc1ccc(CCC(=O)NCCc2cnc[nH]2)cc1 | i | i | i | i | i
C[n+]1c(-c2ccccc2)cc(-c2ccc(Cl)cc2)cc1-c1ccccc1 | i | i | i | i | i
COc1ccc(-n2c(CNCCc3ccc(C)cc3)nc3ccccc3c2=O)cc1 | i | i | i | i | 134*
CN(C)c1ccc(-[n+]2c(-c3ccccc3)cc(-c3ccccc3)cc2-c2ccccc2)cc1 | i | i | 11* | i | i
COc1ccc(CNC(=O)/C=C/c2ccc3[nH]cc(CCN(C)C)c3c2)cc1 | i | i | i | i | 45*
CCc1ccc(OCC(=O)N2CCN(Cc3ccc4c(c3)OCO4)CC2)cc1 | i | i | i | i | i
C=CC[N+]1(C)CC[C@]23c4c5ccc(O)c4O[C@H]2C(=O)CC[C@@]3(O)[C@H]1C5 (stereo partly drawn) | i | i | i | i | i
Cc1ccccc1-n1c(C)cc(/C=C2/C(=O)NC(=O)N(Cc3ccco3)C2=O)c1C | i | -6* | i | i | i
Cc1ccccc1C(O)(Cc1ccccc1)C1CN2CCC1CC2 (stereo not drawn) | i | i | i | i | 87*
COc1cc2c3cc1Oc1cc(ccc1O)C[C@@H]1c4c(cc(OC)c(O)c4Oc4ccc(cc4)C[C@H]3N(C)CC2)CCN1C | i | i | i | i | 117*
CN(CCOc1ccc(C=C2C(=O)NC(=O)NC2=O)cc1)c1ccccn1 | i | -6* | i | i | 46*
CSc1ccc(C(=O)C2CCCN(CCCn3cccn3)C2)cc1 (stereo not drawn) | i | i | i | i | 83*
O=[N+]([O-])c1ccc(N2CCNCC2)cc1NC1CC1 | i | i | i | i | 117*
CCN(CC)C(=O)N[C@H]1C[C@@H]2c3cccc4[nH]cc(c34)C[C@H]2N(C)C1 | i | i | i | i | 83*
COc1ccc(C[C@@H]2c3cc(O)c(OC)cc3CCN2C)cc1O | i | i | 17* | i | i
COc1cc(OC)c(OC)cc1CNCCc1ccc(OC)c(OC)c1 | i | i | i | i | i
CCOc1cc(CNCCc2c[nH]c3ccccc23)cc(Cl)c1OC | i | i | i | i | 159*
CCc1ccc(CNCCc2ccc(F)cc2)cc1 | i | i | i | i | i
O=c1cccc2n1CC1CC2CN(c2nc(N3CCCCC3)nc(N3CCCCC3)n2)C1 (stereo not drawn) | i | i | i | i | i
Oc1c(Br)cc(Br)cc1CN1CCN(Cc2ccccc2)CC1 | i | i | 20* | i | i
C[C@@H](N)Cc1cnc[nH]1 | i | i | i | i | 197*
O=C(c1ccc2c3c(cccc13)CC2)C1CCCN(CC2CC2)C1 (stereo not drawn) | i | i | i | i | 158*
Cc1cccc(CNCCc2c[nH]c3ccccc23)c1 | i | i | i | i | i
O=c1[nH]c(=S)n(-c2ccccc2)c(O)c1C=NCCN1CCNCC1 | i | i | i | i | i
COc1ccc(/C=C/C(=O)NC(=S)N2C[C@H]3C[C@H](C2)c2cccc(=O)n2C3)cc1OC | i | i | i | i | i
SMILES | TRPC6 inh | TRPC4 block | TRPC4 potent | TRPC6 activator | TRPC4 agonist
CN1CCN(c2ccc([N+](=O)[O-])c(N3CCCCC3)c2)CC1 | i | i | i | i | i
CN1CCN(c2c(N)c(=O)oc3ccccc23)CC1 | i | i | 10* | i | i
CCOC(=O)C1(c2ccccc2)CCN(CCC(C#N)(c2ccccc2)c2ccccc2)CC1 | i | i | i | i | 94*
CC(N)Cc1c[nH]c2c1ccc1ccccc12 (stereo not drawn) | i | i | i | i | 92*
Cc1ccsc1CNCCc1ccccc1F | i | i | i | i | i
CCOC(=O)C1(c2ccccc2)CCN(CC(=O)Nc2ccc(C)cc2)CC1 | i | -8* | i | i | i
COc1ccc(-c2nc3ccc(C(=O)N4CCC5(CC4)OCCO5)cc3nc2-c2ccc(OC)cc2)cc1 | i | i | i | i | i
COc1ccc(-c2cc(=NCCC(=O)O)c3cc(C)ccc3o2)cc1 | i | i | i | i | i
O=c1[nH]c(=O)n(Cc2ccc(F)cc2)c(O)c1/C=N/Nc1ccccc1 | i | i | i | i | i
Clc1ccc(CCNCc2ccncc2)c(Cl)c1 | i | i | i | i | 50*
C[N+]1(C)[C@@H]2CC[C@H]1CC(OC(=O)C(CO)c1ccccc1)C2 (stereo partly drawn) | -7.1* | i | i | i | i
CN1CCN(c2nc(N)c(Br)c(Cl)n2)CC1 | i | i | i | i | i
CC(C)OCC(O)CN1CC2C[C@@H](C1)Cn1c2cccc1=O (stereo partly drawn) | i | i | i | i | i
c1ccc(-c2cc(-c3ccccc3)[n+](-c3ccccc3)c(-c3ccccc3)c2)cc1 | i | i | 18* | i | i
N#Cc1ccccc1Cn1cc(C(=O)c2ccco2)c2ccccc21 | i | i | i | i | i
CCOC(C(=O)OCCC[N+](C)(CC)CC)(c1ccccc1)c1ccccc1 | i | i | i | i | i
CCOC(=O)c1cccc(-[n+]2c(-c3ccccc3)cc(-c3ccccc3)cc2-c2ccccc2)c1 | i | i | i | i | i
Cc1cccc(CN2CCCC(C(=O)c3ccc(C(F)(F)F)cc3)C2)n1 (stereo not drawn) | i | i | i | i | i
CCC1=Nc2cc(C(=O)N3CCC4(CC3)OCCO4)ccc2Sc2ccc(C)cc21 | i | -6* | i | i | i
CN(C)CCc1nc2ccccc2c(=O)n1-c1ccccc1 | i | i | i | i | i
CCN(CC)c1ccc(N=Cc2c(O)n(Cc3ccco3)c(=O)[nH]c2=O)cc1 | i | i | i | i | i
NC(=O)c1cn(C2OC(CO)C(O)C2O)c2ncnc(N)c12 (stereo not drawn) | i | i | i | i | i
NC(N)=N/N=C/c1ccc(N(c2ccccc2)c2ccccc2)cc1 | i | i | i | i | 86*
CN(C)CCn1cnc2ccccc21 | i | i | 15* | i | i
CCN(CC)c1ccc(CNCCc2ccc(F)cc2)cc1 | i | i | i | i | 51*
